Test results from ChEMBL document CHEMBL1122654, “Phosphorus analogues of gamma-aminobutyric acid, a new class of anticonvulsants” (J Med Chem, 1984).
The source made the active and inactive calls.

Columns and labels:
[1] = target: GABA-A receptor; anion channel (Rattus norvegicus) (UniProt O09028+P15431+P18506+P18508+P19969+P20236+P23574+P23576+P28471+P28473+P30191+P62813+P63079+P63138+Q91ZM7+Q9ES14); assay: Displacement of [3H]-GABA from Gamma-aminobutyric acid A receptor binding sites in brain homogenates (relative to 1 mM GABA) at 100 uM; format: tissue-based
Outline: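 Male Sprague-Dawley rat brain, frozen, homogenized in 50 mM Tris-citrate (pH 7.1 at 4 °C). Membranes treated with 0.05% Triton X-100 for 30 min at 37 °C and resuspended at 0.5–1.0 mg/mL protein. Incubated with 8 nM [3H]GABA for 5 min at 4 °C, stopped by centrifugation, and counted by scintillation. Test concentration 100 µM. Expressed as percent of the inhibition given by 1 mM GABA. Mean of two experiments, each in triplicate.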

Mus musculus [2] = assay: In vivo anticonvulsant activity against electric shock induced seizures(MES) in mice 0.5 hr after ip administration; + indicates activity at 600 mg/kg.; format: functional, organism-based; design: dose 600 mg/kg
[3] = target: GABA B receptor (Rattus norvegicus) (UniProt Q9Z0U4+O88871); assay: Displacement of [3H]GABA from GABA-B binding sites in brain homogenates (relative to 100 uM baclofen) at 100 uM; format: tissue-based
Outline: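 Rat brain membrane binding (male Sprague-Dawley) using 10 nM [3H]GABA, with 100 µM isoguvacine present to block GABA-A sites. Test concentration 100 µM. Percent inhibition expressed relative to 100 µM baclofen. Mean of two separate experiments, each in triplicate.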

Mus musculus [4] = assay: In vivo anticonvulsant activity against pentylene tetrazole seizure threshold(SMC) in mice 0.5 hr after sc administration; +++ indicates activity at 100 mg/kg; format: functional, organism-based; design: dose 100 mg/kg
Mus musculus [5] = assay: In vivo neurotoxicity at 600 mg/kg, number of animals exhibiting neurotoxicity in the rotarod test / number of animals tested at 0.5 hr; 0/4; format: toxicity, organism-based; design: dose 600 mg/kg
Mus musculus [6] = assay: In vivo anticonvulsant activity against pentylene tetrazole seizure threshold(SMC) in mice 4 hr after sc administration; - indicates inactive at 600 mg/kg; format: functional, organism-based; design: dose 600 mg/kg
Mus musculus [7] = assay: In vivo anticonvulsant activity against electric shock induced seizures(MES) in mice 4 hr after ip administration; + indicates activity at 600 mg/kg; format: functional, organism-based; design: dose 600 mg/kg
Mus musculus [8] = assay: In vivo neurotoxicity at 600 mg/kg, number of animals exhibiting neurotoxicity in the rotarod test / number of animals tested 4 hr; 0/2; format: toxicity, organism-based; design: dose 600 mg/kg
[9] = Partition coefficient (logP); format: physicochemical; details: octanol/water
Mus musculus [10] = assay: In vivo anticonvulsant activity against electric shock induced seizures(MES) in mice 0.5 hr after ip administration; active at 600 mg/kg; format: functional, organism-based; design: dose 600 mg/kg
Mus musculus [11] = assay: In vivo neurotoxicity at 600 mg/kg, number of animals exhibiting neurotoxicity in the rotarod test / number of animals tested at 0.5 hr; 1/4; format: toxicity, organism-based; design: dose 600 mg/kg
Mus musculus [12] = assay: In vivo anticonvulsant activity against electric shock induced seizures(MES) in mice; 104-131; format: functional
Mus musculus [13] = assay: In vivo anticonvulsant activity against electric shock induced seizures(MES) in mice 4 hr after ip administration; + indicates activity at 600 mg/kg.; format: functional, organism-based; design: dose 600 mg/kg
Mus musculus [14] = assay: In vivo neurotoxicity at 600 mg/kg, number of animals exhibiting neurotoxicity in the rotarod test / number of animals tested at 0.5 hr; 4/4; format: toxicity, organism-based; design: dose 600 mg/kg
Mus musculus [15] = assay: In vivo anticonvulsant activity against electric shock induced seizures(MES) in mice 0.5 hr after ip administration; ++ indicates activity at 300 mg/kg.; format: functional, organism-based; design: dose 300 mg/kg
Mus musculus [16] = assay: In vivo neurotoxicity at 600 mg/kg, number of animals exhibiting neurotoxicity in the rotarod test / number of animals tested 4 hr; 2/2; format: toxicity, organism-based; design: dose 600 mg/kg
Mus musculus [17] = assay: In vivo neurotoxicity at 600 mg/kg, number of animals exhibiting neurotoxicity in the rotarod test / number of animals tested 4 hr; 1/2; format: toxicity, organism-based; design: dose 600 mg/kg
Mus musculus [18] = assay: In vivo anticonvulsant activity against pentylene tetrazole seizure threshold(SMC) in mice 0.5 hr after sc administration; + indicates activity at 600 mg/kg.; format: functional, organism-based; design: dose 600 mg/kg
Mus musculus [19] = assay: In vivo neurotoxicity at 600mg/kg, number of animals exhibiting neurotoxicity in the rotarod test / number of animals tested 0.5 hr; 4/4; format: toxicity, organism-based
Mus musculus [20] = assay: In vivo anticonvulsant activity against pentylene tetrazole seizure threshold(SMC) in mice 4 hr after sc administration; + indicates activity at 600 mg/kg.; format: functional, organism-based; design: dose 600 mg/kg

Structure (SMILES): COP(=O)(OC)c1cccc(N)c1
- inhibition [1]: 13%
- Anticonvulsant activity (Mus musculus [2]): Active
- inhibition [3]: 13%
- Anticonvulsant activity (Mus musculus [4]): Active
- Toxicity (Mus musculus [5]): 0
- Anticonvulsant activity (Mus musculus [6]): inactive
- Anticonvulsant activity (Mus musculus [7]): Active
- Toxicity (Mus musculus [8]): 0

Structure (SMILES): COP(=S)(OC)Oc1ccc([N+](=O)[O-])c(C(C)C)c1
- logP [9]: 4.05

Structure (SMILES): COP(=O)(OC)Oc1cc(C)c([N+](=O)[O-])c(C)c1
- logP [9]: 2.57

Structure (SMILES): CCOP(=O)(OCC)Oc1ccccc1 [PHOSPHORIC ACID DIETHYL ESTER PHENYL ESTER]
- logP [9]: 1.64

Structure (SMILES): CC1(C)COP(=S)(c2ccccc2)N1 (stereo not drawn)
- inhibition [3]: 15%
- Anticonvulsant activity (Mus musculus [10]): active at 600 mg/kg

Structure (SMILES): CCOP(=O)(CCCN)OCC
- Toxicity (Mus musculus [11]): 1
- Toxicity (Mus musculus [8]): 0

Structure (SMILES): CCOP(=O)(OCC)Oc1ccc(SC)cc1Cl
- logP [9]: 3.05

Structure (SMILES): COP(=S)(OC)Oc1ccc([N+](=O)[O-])c(C)c1 [FENITROTHION]
- logP [9]: 3.3

Structure (SMILES): Nc1cccc(P(=O)(O)O)c1
- Toxicity (Mus musculus [5]): 0
- Toxicity (Mus musculus [8]): 0

Structure (SMILES): COP(=O)(OC)Oc1ccc([N+](=O)[O-])c(C(C)C)c1
- logP [9]: 2.57

Structure (SMILES): COP(=O)(OC)Oc1ccc([N+](=O)[O-])cc1Cl
- logP [9]: 1.83

Structure (SMILES): CCc1cc(OP(=O)(OC)OC)ccc1[N+](=O)[O-]
- logP [9]: 2.19

Structure (SMILES): CCOP(=O)(OCC)Oc1ccc([N+](=O)[O-])cc1 [PARAOXON]
- logP [9]: 1.64

Structure (SMILES): COP(=O)(OC)Oc1ccc([N+](=O)[O-])c(C)c1 [FENITROXON]
- logP [9]: 1.69

Structure (SMILES): COP(=O)(OC)Oc1ccc([N+](=O)[O-])c(Cl)c1
- logP [9]: 1.83

Structure (SMILES): CN1C(=O)CC(c2ccccc2)C1=O (stereo not drawn) [PHENSUXIMIDE]
- ED50 (Mus musculus [12]): 112 mg/kg

Structure (SMILES): CCOP(=S)(OCC)Oc1ccc(SC)cc1Cl
- logP [9]: 4.4

Structure (SMILES): CC(C)OP(=O)(OC(C)C)c1cccc(N)c1
- Anticonvulsant activity (Mus musculus [13]): activity at 300 mg/kg
- Toxicity (Mus musculus [14]): 4
- Anticonvulsant activity (Mus musculus [15]): activity at 300 mg/kg
- Toxicity (Mus musculus [16]): 2

Structure (SMILES): COP(=O)(OC)Oc1ccc([N+](=O)[O-])cc1 [DIMETHYL 4-NITROPHENYL PHOSPHATE]
- logP [9]: 1.27

Structure (SMILES): CCOP(=O)(OCC)c1cccc(N)c1
- Anticonvulsant activity (Mus musculus [13]): activity at 300 mg/kg
- Toxicity (Mus musculus [17]): 1
- Anticonvulsant activity (Mus musculus [18]): activity at 300 mg/kg
- Toxicity (Mus musculus [19]): 4
- Anticonvulsant activity (Mus musculus [20]): activity at 300 mg/kg
- Anticonvulsant activity (Mus musculus [15]): activity at 300 mg/kg
